IMP-1 inhibitor = IMP-1 metallo-beta-lactamase inhibitors, primary screen, biochemical, epi-absorbance readout, Pseudomonas aeruginosa enzyme. 290,000 tested, 0.45% active. metallo-beta-lactamase IMP-1 (Pseudomonas aeruginosa). inhibition, % at 5.6 µM. purified IMP-1, nitrocefin hydrolysis, epi-absorbance fluorescence;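 active = inhibition above the mean plus 3 SD of all compounds in the same screening run, cut at about 4.5% in these data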;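 also: 0% = IMP-1 with DMSO and 100% = DMSO wells lacking enzyme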
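System: Purified recombinant IMP-1 metallo-beta-lactamase enzyme | Measured by: Fluorescence quenching readout, ex 480/em 530 nm | Replication: Singlicate | Incubation: 15 min preincubation plus 25 min reaction at 25 °C | Evaluation: Percent inhibition from optical density relative to buffer-blank wells | Benchmarks: DMSO with and without IMP-1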
EBV gp42 inh = Epstein-Barr virus gp42 inhibitors, primary screen, biochemical, uHTS, fluorescence polarization. inhibition, % (tested at 21.74 µM). 220,000 tested, 0.42% active. Glycoprotein 42 (Epstein-Barr virus (strain AG876)), Q1HVG2. Fluorescence polarization binding assay, mP read-out; in the data active = inhibition above about 50%
Target sequence (Q1HVG2 whole entry, looked up): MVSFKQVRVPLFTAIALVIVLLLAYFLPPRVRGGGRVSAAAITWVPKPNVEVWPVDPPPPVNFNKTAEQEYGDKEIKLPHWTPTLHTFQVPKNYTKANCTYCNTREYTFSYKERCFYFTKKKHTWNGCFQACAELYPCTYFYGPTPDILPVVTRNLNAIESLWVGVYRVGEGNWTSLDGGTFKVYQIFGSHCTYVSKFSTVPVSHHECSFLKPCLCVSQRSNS
MEX-5 binding = MEX-5 zinc finger RNA-binding disruptors – biochemical, C. elegans, fluorescence polarization, MLPCN library, primary screen; Zinc finger protein mex-5 (Caenorhabditis elegans), Q9XUB2; 300,000 tested, 0.38% active; activity score (negative = inhibition of binding), % at 10 µM; MEX-5/FITC-TCR2 RNA binding; hits give low values;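 active = inhibition past about -25% in most replicates, and total fluorescence under double the plate's negative control median, limit read from the data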;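 also: 0% = DMSO and -100% = 5 µM competing unlabeled TCR2 RNA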
VIM-2 inhibitor = VIM-2 metallo-beta-lactamase inhibitors, primary screen, biochemical, epi-absorbance readout, Pseudomonas aeruginosa enzyme; 290,000 tested, 0.89% active; inhibition, % at 5.6 µM; purified VIM-2, nitrocefin hydrolysis, epi-absorbance fluorescence;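 active = inhibition above the mean of all tested compounds plus 3 SD, cutoff set per screening run, cut at about 7.5% in these data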;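 also: red hydrolysis product quenches plate fluorescence so inhibitors raise well fluorescence; 0% = enzyme with DMSO and 100% = DMSO without enzyme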
Bcl-xL primary = inhibitors of human Bcl-xL, primary screen, biochemical, fluorescence polarization, HTS. Bcl-2-like protein 1 (Homo sapiens), Q07817. GST-Bcl-xL / FITC-Bim BH3 peptide fluorescence polarization. inhibition, % at 10.9 µM. 320,000 tested, 0.7% active;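 active = inhibition above the mean of all tested compounds plus 3 SD, cutoff set per campaign, cut at about 30% in these data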;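 also: 0% = DMSO wells and 100% = unlabeled Bim-BH3 peptide competitor; inhibitors lower millipolarization by displacing the labeled peptide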
GLD-1 TGE inh = GLD-1/TGE RNA complex disruptors, primary screen, biochemical, fluorescence polarization; Female germline-specific tumor suppressor gld-1 (Caenorhabditis elegans), Q17339; purified GLD-1 + fluorescein TGE RNA; inhibition, % at 5.96 µM; 320,000 tested, 0.44% active; AID 2280, 2010;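 active = percent inhibition above a per-plate cutoff, the plate mean of test compounds plus 3 SD, cut at about 30% in these data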;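 also: 0% = DMSO wells with GLD-1 and probe and 100% = wells lacking GLD-1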
Target sequence (Q17339 whole entry, looked up): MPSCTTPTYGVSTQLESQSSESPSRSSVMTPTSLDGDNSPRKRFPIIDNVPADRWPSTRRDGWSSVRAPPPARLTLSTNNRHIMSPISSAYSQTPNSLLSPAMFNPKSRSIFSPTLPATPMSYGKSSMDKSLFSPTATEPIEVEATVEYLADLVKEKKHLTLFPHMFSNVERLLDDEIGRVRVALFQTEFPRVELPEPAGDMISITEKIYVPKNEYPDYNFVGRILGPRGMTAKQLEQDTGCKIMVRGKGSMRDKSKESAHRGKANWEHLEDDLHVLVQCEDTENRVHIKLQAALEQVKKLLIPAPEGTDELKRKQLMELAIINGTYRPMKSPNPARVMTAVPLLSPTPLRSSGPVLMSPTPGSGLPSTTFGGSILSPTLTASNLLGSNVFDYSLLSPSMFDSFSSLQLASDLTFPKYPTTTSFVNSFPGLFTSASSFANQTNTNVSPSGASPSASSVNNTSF
GLD-1 TGE cf = GLD-1/TGE RNA binding inhibitors, retest, confirmation, biochemical, fluorescence polarization, triplicate; shares compounds with GLD-1 TGE inh; GLD-1/FL-TGE RNA fluorescence polarization; inhibition, % at 5.96 µM; 550 tested, 10% active;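 active = average inhibition across triplicates above the hit cutoff set in the primary screen, cut at about 32% in these data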;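 also: 0% = GLD-1 with RNA probe and DMSO and 100% = wells lacking GLD-1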
* = called active by the depositor; ? = inconclusive; . = not tested or not shown. Only some compounds are listed: those with a hit (about 2.2% of all), similar ones and a draw of the others.

SMILES | IMP-1 inhibitor | EBV gp42 inh | MEX-5 binding | VIM-2 inhibitor | Bcl-xL primary | GLD-1 TGE inh | GLD-1 TGE cf
CN1C2C=C3C(C#N)=C(N)C(C#N)(C#N)[C@@H](c4cccs4)C3C1CC2 (stereo partly drawn) | -6 | -2 | -11 | -5 | 43* | 33* | 4
O=C(NCCC1=CCCCC1)C(=O)NCc1ccncc1 | -3 | -4 | 1 | -3 | 73* | 47* | 13
Cc1ccc[n+](-c2nc([O-])sc2/C=N/Nc2ccc([N+](=O)[O-])cc2)c1 | -2 | 33 | -12 | -2 | 42* | 39* | 39*
COC(=O)C1=C(C)OC(N)=C(C#N)C1c1cccnc1 (stereo not drawn) | -3 | 1 | -5 | -3 | 26 | 4 | .
CC(C)(C)c1nnc(NS(=O)(=O)c2ccc([N+](=O)[O-])cc2)s1 | -3 | . | 0 | -4 | . | . | .
CCCc1nnc(SCC(=O)NC2CCCC2)n1CCOC | -1 | . | -2 | -4 | 2 | 6 | .
CC1(C)CC(=O)C/C(=N/NC(=O)COc2ccc3ccccc3c2Br)C1 | 0 | . | -5 | 1 | 5 | 31* | 1
c1ccc2c(c1)nc(N1CCN(C3CCCCC3)CC1)c1nnnn12 | -1 | 12 | . | 0 | . | . | .
Cc1cc(=O)oc2cc(OCC(=O)NC3CC(C)(C)NC(C)(C)C3)c(Cl)cc12 | -1 | . | -2 | 1 | -5 | -4 | .
Cc1cccc(C)c1NC(=O)C(=O)NCC1CCCN1S(=O)(=O)c1ccccc1 (stereo not drawn) | . | . | -2 | . | 4 | 0 | .
O=C1CN(C(=O)c2ccccc2F)C(c2ccccc2)c2cc(F)ccc2N1 (stereo not drawn) | -2 | . | 2 | -2 | 0 | 2 | .
CN(CC(=O)Nc1ccc(Cl)c(C(F)(F)F)c1)C(=O)c1cn2ccccc2n1 | . | . | 0 | . | -13 | 3 | .
O=C(CSc1nnc(Cc2cc(=O)[nH]c(=O)[nH]2)n1-c1ccc(Cl)cc1)NC1CCCC1 | -3 | 2 | . | -3 | 18 | 37* | 18
CCc1c(C)c(C#N)c2nc3ccccc3n2c1NCCN(C)C | -3 | -7 | -2 | 6 | -2 | 2 | .
CN1c2ccccc2N(C)C1(C)c1ccccc1 | -5 | 3 | -7 | -3 | 69* | 48* | 9
CC(C)/C=C/C(=O)N1CCC(N2CCC(C(=O)NCc3ccccn3)CC2)CC1 | -1 | . | -4 | -3 | 28 | 35* | 8
COc1ccc(Nc2ncc3c(n2)CC(c2ccc(OC)cc2)CC3=O)cc1 (stereo not drawn) | -4 | -6 | 3 | -2 | 4 | 45* | 1
Cn1c(=O)c(/C=C/c2ccccc2)nc2ccccc21 | -2 | 15 | -2 | 1 | 35* | 41* | 1
CCc1sc(C(=O)NNC(=O)c2cncc(Br)c2)cc1C | . | . | . | . | . | 2 | .
O=C(Cn1cc([N+](=O)[O-])ccc1=O)NCC1COc2ccccc2O1 (stereo not drawn) | . | . | . | . | -3 | 1 | .
O=C(CN1C(=O)/C(=C\C=C\c2ccccc2)SC1=S)Nc1ccc(F)cc1 | 0 | -11 | ? | 0 | 28 | 21 | .
CCOc1cc(/C=N/NC(N)=O)ccc1OCC(=O)Nc1ccc(C)c(C)c1 | 0 | 10 | 4 | -3 | 3 | -5 | .
CC(=C/C(=O)O)/C(=C\c1ccc(Br)o1)C(=O)O | -2 | -5 | -2 | -1 | 6 | 2 | .
COc1ccc2[nH]c(C)c(CCN(Cc3cccs3)C(=S)Nc3cccc(F)c3)c2c1 | -1 | 9 | -2 | -2 | 59* | 53* | 2
CCCCn1c(N)c(N(CCC(C)C)C(=O)c2ccc3c(c2)OCCO3)c(=O)[nH]c1=O | . | . | 1 | . | -3 | -1 | .
SMILES | IMP-1 inhibitor | EBV gp42 inh | MEX-5 binding | VIM-2 inhibitor | Bcl-xL primary | GLD-1 TGE inh | GLD-1 TGE cf
CCC1c2ccc(C)n2CCN1C(=O)Nc1ccccc1C(=O)OC (stereo not drawn) | -3 | -7 | -5 | -2 | 41* | 35* | -1
Oc1ccccc1/C=N/c1c(-c2ccco2)nc2ccccn12 | 0 | 14 | -1 | 1 | 24 | 14 | .
CCn1c(CSc2nnc3ccccn23)nc2cc(C(=O)O)ccc21 | -2 | 83* | -21 | -3 | 99* | 95* | 32*
Cc1cc2cc(CNC(=O)C(C)Oc3ccccc3)ccc2n1C (stereo not drawn) | 1 | 0 | -4 | -3 | 38* | 57* | 7
CC(C)CCNc1c(-c2cccs2)nc2ccccn12 | -2 | -15 | -2 | 0 | 75* | 46* | 2
Cc1ccc(S(=O)(=O)N2CCCCC2)cc1NC(=O)CSc1nc(N)cc(=O)[nH]1 | . | . | . | . | . | 5 | .
CNc1c(N)n(Cc2ccccc2)c(=O)[nH]c1=O | -1 | 50* | -32* | -3 | 37* | 42* | 30
Cc1cccc(N(CC(=O)NCCSCc2ccco2)S(=O)(=O)c2ccccc2)c1 | -2 | -6 | 2 | 1 | -9 | -8 | .
COCCNC(=O)c1c(N)n(CCC2=CCCCC2)c2nc3ccccc3nc12 | -2 | 18 | -4 | -3 | 50* | 38* | 21
Cc1[nH]c2ccccc2c1CCC(N)=O | 0 | -22 | 0 | -1 | 4 | -4 | .
CCC(C)Nc1nc(OC(C(F)(F)F)C(F)(F)F)nc(OC(C(F)(F)F)C(F)(F)F)n1 (stereo not drawn) | 0 | -13 | 0 | -3 | -3 | 36* | -2
Cc1cc(/C=C(\C#N)c2nnc(N3CCOCC3)n2-c2ccccc2)c(C)n1-c1ccccc1 | -1 | -4 | 1 | -3 | 23 | 49* | 5
CCc1ccccc1OCC(=O)Nc1cccc(S(=O)(=O)NC2=NCCC2)c1 | . | . | . | . | 0 | 3 | .
Cc1cc2n(n1)C(c1ccccc1)CC(c1ccc(Br)cc1)=N2 (stereo not drawn) | -4 | 39 | . | -4 | 13 | 53* | 16
COc1ccc(S(=O)(=O)C(C#N)c2nc3ccccc3nc2N2CCCCC2)cc1 (stereo not drawn) | -4 | 5 | -3 | -4 | 68* | 69* | -2
CCNc1ccc(Br)cc(C(=O)/C=C/c2ccc3c(c2)OCO3)c1=O | 3 | 34 | -4 | 0 | 13 | 9 | .
O=C(Nc1nccs1)C1CCCN1/C=C/C(=O)C(F)(F)F (stereo not drawn) | -1 | . | -2 | 1 | 0 | 1 | .
Cc1ccccc1N(CC(=O)NCC1CCCO1)C(=O)CNS(=O)(=O)c1ccc(F)cc1 (stereo not drawn) | -1 | . | 0 | -1 | 6 | 9 | .
Cc1cc2ccccc2n1CCNC(=O)COc1ccccc1 | . | 7 | 1 | . | 41* | 72* | 11
